# How the values were obtained:
# Bacteria = experiment: Inhibition of bacteria KPC-2 assessed as half life using nitrocefin as substrate
# Pseudomonas aeruginosa [1] = experiment: Synergistic antibacterial activity against Pseudomonas aeruginosa 715 assessed as meropenem MIC at 4 ug/ml by broth microdilution method; assay type: functional; conditions: dose 4 µg/ml
# Escherichia coli [2] = experiment: Synergistic antibacterial activity against Escherichia coli DH10B transfected with pBC SK (-) OXA-48 assessed as meropenem MIC at 4 ug/ml by broth microdilution method; assay type: functional; conditions: dose 4 µg/ml
# How it was run: (§1)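 Broth microdilution per CLSI guidelines, using custom frozen panels. […] Each partner drug was also tested alone. MICs were run in triplicate and the modal value is reported.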
# Acinetobacter baumannii [3] = experiment: Synergistic antibacterial activity against Acinetobacter baumannii PR440 producing OXA-23/24/40 assessed as meropenem MIC at 4 ug/ml by broth microdilution method; assay type: functional; conditions: dose 4 µg/ml
# Klebsiella pneumoniae [4] = experiment: Synergistic antibacterial activity against Klebsiella pneumoniae 1354/2241 producing KPC-3 assessed as meropenem MIC at 4 ug/ml by broth microdilution method; assay type: functional; conditions: dose 4 µg/ml; how it was run: as §1
# Klebsiella pneumoniae [5] = experiment: Synergistic antibacterial activity against Klebsiella pneumoniae 761/1723 producing KPC-3 assessed as cefepime MIC at 4 ug/ml by broth microdilution method; assay type: functional; conditions: dose 4 µg/ml; how it was run: as §1
# Escherichia coli [6] = experiment: Synergistic antibacterial activity against Escherichia coli DH10B transfected with pBC SK (-) PDC-3 assessed as cefepime MIC at 4 ug/ml by broth microdilution method; assay type: functional; conditions: dose 4 µg/ml; how it was run: as §1
# Klebsiella pneumoniae [7] = experiment: Synergistic antibacterial activity against Klebsiella pneumoniae jefferson 1775 producing OXA-48 assessed as cefepime MIC at 4 ug/ml by broth microdilution method; assay type: functional; conditions: dose 4 µg/ml
# Klebsiella pneumoniae [8] = experiment: Synergistic antibacterial activity against Klebsiella pneumoniae 977/1916 producing KPC-3 assessed as cefepime MIC at 4 ug/ml by broth microdilution method; assay type: functional; conditions: dose 4 µg/ml
# Escherichia coli [9] = experiment: Synergistic antibacterial activity against Escherichia coli DH10B transfected with pBC SK (-) KPC-3 assessed as cefepime MIC at 4 ug/ml by broth microdilution method; assay type: functional; conditions: dose 4 µg/ml
# Klebsiella pneumoniae [10] = experiment: Synergistic antibacterial activity against Klebsiella pneumoniae CAV 1636 producing OXA-181 assessed as cefepime MIC at 4 ug/ml by broth microdilution method; assay type: functional; conditions: dose 4 µg/ml
# Acinetobacter baumannii [11] = experiment: Synergistic antibacterial activity against Acinetobacter baumannii PR323 producing OXA-24/40 assessed as meropenem MIC at 4 ug/ml by broth microdilution method; assay type: functional; conditions: dose 4 µg/ml
# Acinetobacter baumannii [12] = experiment: Synergistic antibacterial activity against Acinetobacter baumannii PR363 producing OXA-23 assessed as meropenem MIC at 4 ug/ml by broth microdilution method; assay type: functional; conditions: dose 4 µg/ml
# Klebsiella pneumoniae [13] = experiment: Synergistic antibacterial activity against Klebsiella pneumoniae 901/1860 producing KPC-3 assessed as meropenem MIC at 4 ug/ml by broth microdilution method; assay type: functional; conditions: dose 4 µg/ml
# Klebsiella pneumoniae [14] = experiment: Synergistic antibacterial activity against Klebsiella pneumoniae 972/1910 producing KPC-3 assessed as meropenem MIC at 4 ug/ml by broth microdilution method; assay type: functional; conditions: dose 4 µg/ml
# Klebsiella pneumoniae [15] = experiment: Synergistic antibacterial activity against Klebsiella pneumoniae 1084/1957 producing KPC-3 assessed as meropenem MIC at 4 ug/ml by broth microdilution method; assay type: functional; conditions: dose 4 µg/ml; how it was run: as §1
# Klebsiella pneumoniae [16] = experiment: Synergistic antibacterial activity against Klebsiella pneumoniae 11978 producing OXA-48 assessed as meropenem MIC at 4 ug/ml by broth microdilution method; assay type: functional; conditions: dose 4 µg/ml; how it was run: as §1
# Acinetobacter baumannii [17] = experiment: Synergistic antibacterial activity against Acinetobacter baumannii PR448 producing OXA-23 assessed as cefepime MIC at 4 ug/ml by broth microdilution method; assay type: functional; conditions: dose 4 µg/ml
# Klebsiella pneumoniae [18] = experiment: Synergistic antibacterial activity against Klebsiella pneumoniae 776/1742 producing KPC-2 assessed as meropenem MIC at 4 ug/ml by broth microdilution method; assay type: functional; conditions: dose 4 µg/ml
# Klebsiella pneumoniae [19] = experiment: Synergistic antibacterial activity against Klebsiella pneumoniae 1398/2291 producing KPC-3 assessed as cefepime MIC at 4 ug/ml by broth microdilution method; assay type: functional; conditions: dose 4 µg/ml; how it was run: as §1
# Klebsiella pneumoniae [20] = experiment: Synergistic antibacterial activity against Klebsiella pneumoniae 440/1360 producing KPC-2 assessed as cefepime MIC at 4 ug/ml by broth microdilution method; assay type: functional; conditions: dose 4 µg/ml; how it was run: as §1
# Acinetobacter baumannii [21] = experiment: Synergistic antibacterial activity against Acinetobacter baumannii PR420 producing OXA-23/24/40 assessed as cefepime MIC at 4 ug/ml by broth microdilution method; assay type: functional; conditions: dose 4 µg/ml
# Acinetobacter baumannii [22] = experiment: Synergistic antibacterial activity against Acinetobacter baumannii PR474 producing OXA-23/24/40 assessed as cefepime MIC at 8 ug/ml by broth microdilution method; assay type: functional; conditions: dose 8 µg/ml
# Klebsiella pneumoniae [23] = experiment: Synergistic antibacterial activity against Klebsiella pneumoniae 761/1723 producing KPC-3 assessed as meropenem MIC at 8 ug/ml by broth microdilution method; assay type: functional; conditions: dose 8 µg/ml
# Pseudomonas aeruginosa [24] = experiment: Synergistic antibacterial activity against Pseudomonas aeruginosa 839 assessed as cefepime MIC at 8 ug/ml by broth microdilution method; assay type: functional; conditions: dose 8 µg/ml
# Escherichia coli [25] = experiment: Synergistic antibacterial activity against Escherichia coli DH10B transfected with pBR322-catI-KPC-2 assessed as cefepime MIC at 8 ug/ml by broth microdilution method; assay type: functional; conditions: dose 8 µg/ml; how it was run: as §1
# Acinetobacter baumannii [26] = experiment: Synergistic antibacterial activity against Acinetobacter baumannii PR420 producing OXA-23/24/40 assessed as meropenem MIC at 8 ug/ml by broth microdilution method; assay type: functional; conditions: dose 8 µg/ml
# Pseudomonas aeruginosa [27] = experiment: Synergistic antibacterial activity against Pseudomonas aeruginosa 839 assessed as meropenem MIC at 8 ug/ml by broth microdilution method; assay type: functional; conditions: dose 8 µg/ml
# Klebsiella pneumoniae [28] = experiment: Synergistic antibacterial activity against Klebsiella pneumoniae 1315/2198 producing KPC-3 assessed as meropenem MIC at 8 ug/ml by broth microdilution method; assay type: functional; conditions: dose 8 µg/ml; how it was run: as §1
# Acinetobacter baumannii [29] = experiment: Synergistic antibacterial activity against Acinetobacter baumannii PR448 producing OXA-23 assessed as cefepime MIC at 8 ug/ml by broth microdilution method; assay type: functional; conditions: dose 8 µg/ml
# How it was run: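 Broth microdilution per CLSI guidelines in frozen panels. Test compound held at fixed 8 mg/L while the partner β-lactam concentration was increased. Run in triplicate; modal MIC reported.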
# Pseudomonas aeruginosa [30] = experiment: Synergistic antibacterial activity against Pseudomonas aeruginosa CL232 assessed as meropenem MIC at 8 ug/ml by broth microdilution method; assay type: functional; conditions: dose 8 µg/ml
# Acinetobacter baumannii [31] = experiment: Synergistic antibacterial activity against Acinetobacter baumannii PR474 producing OXA-23/24/40 assessed as meropenem MIC at 8 ug/ml by broth microdilution method; assay type: functional; conditions: dose 8 µg/ml
# Klebsiella pneumoniae [32] = experiment: Synergistic antibacterial activity against Klebsiella pneumoniae 972/1910 producing KPC-3 assessed as cefepime MIC at 8 ug/ml by broth microdilution method; assay type: functional; conditions: dose 8 µg/ml
# Klebsiella pneumoniae [33] = experiment: Synergistic antibacterial activity against Klebsiella pneumoniae 1398/2291 producing KPC-3 assessed as meropenem MIC at 8 ug/ml by broth microdilution method; assay type: functional; conditions: dose 8 µg/ml; how it was run: as §1
# Acinetobacter baumannii [34] = experiment: Synergistic antibacterial activity against Acinetobacter baumannii PR408 producing OXA-24/40 assessed as cefepime MIC at 8 ug/ml by broth microdilution method; assay type: functional; conditions: dose 8 µg/ml
# Acinetobacter baumannii [35] = experiment: Synergistic antibacterial activity against Acinetobacter baumannii PR363 producing OXA-23 assessed as cefepime MIC at 8 ug/ml by broth microdilution method; assay type: functional; conditions: dose 8 µg/ml
# Acinetobacter baumannii [36] = experiment: Synergistic antibacterial activity against ADC deleted Acinetobacter baumannii assessed as meropenem MIC at 8 ug/ml by broth microdilution method; assay type: functional; conditions: dose 8 µg/ml
# Escherichia coli [37] = experiment: Synergistic antibacterial activity against Escherichia coli DH10B transfected with pBC SK (-) KPC-3 assessed as meropenem MIC at 8 ug/ml by broth microdilution method; assay type: functional; conditions: dose 8 µg/ml
Structure (SMILES),T1/2 (Bacteria) [min],MIC (Pseudomonas aeruginosa [1]) [µg/mL],MIC (Escherichia coli [2]) [µg/mL],MIC (Acinetobacter baumannii [3]) [µg/mL],MIC (Klebsiella pneumoniae [4]) [µg/mL],MIC (Klebsiella pneumoniae [5]) [µg/mL],MIC (Escherichia coli [6]) [µg/mL],MIC (Klebsiella pneumoniae [7]) [µg/mL],MIC (Klebsiella pneumoniae [8]) [µg/mL],MIC (Escherichia coli [9]) [µg/mL],MIC (Klebsiella pneumoniae [10]) [µg/mL],MIC (Acinetobacter baumannii [11]) [µg/mL],MIC (Acinetobacter baumannii [12]) [µg/mL],MIC (Klebsiella pneumoniae [13]) [µg/mL],MIC (Klebsiella pneumoniae [14]) [µg/mL],MIC (Klebsiella pneumoniae [15]) [µg/mL],MIC (Klebsiella pneumoniae [16]) [µg/mL],MIC (Acinetobacter baumannii [17]) [µg/mL],MIC (Klebsiella pneumoniae [18]) [µg/mL],MIC (Klebsiella pneumoniae [19]) [µg/mL],further results
O.O=C(NC1CCNCC1)[C@@H]1CC[C@@H]2CN1C(=O)N2OS(=O)(=O)O [RELEBACTAM],46,16,0.25,> 16,≤ 0.12,≤ 0.12,≤ 0.12,0.25,0.25,≤ 0.12,4,> 16,> 16,≤ 0.12,≤ 0.12,≤ 0.12,> 16,16,0.5,≤ 0.12,MIC (Klebsiella pneumoniae [20]): 1 µg/mL; MIC (Acinetobacter baumannii [21]): > 16 µg/mL
NC(=O)[C@@H]1CC[C@@H]2CN1C(=O)N2OS(=O)(=O)[O-].[Na+] [AVIBACTAM SODIUM],82,16,≤ 0.12,> 16,≤ 0.12,≤ 0.12,≤ 0.12,≤ 0.12,≤ 0.12,≤ 0.12,0.5,> 16,> 16,≤ 0.12,≤ 0.12,≤ 0.12,1,16,≤ 0.12,≤ 0.12,MIC (Klebsiella pneumoniae [20]): ≤ 0.12 µg/mL; MIC (Acinetobacter baumannii [21]): > 16 µg/mL
N#C[C@@H]1CC[C@@H]2CN1C(=O)N2OS(=O)(=O)[O-].[Na+],26,16,≤ 0.12,4,≤ 0.12,≤ 0.12,≤ 0.12,≤ 0.12,≤ 0.12,≤ 0.12,0.5,16,4,≤ 0.12,≤ 0.12,≤ 0.12,≤ 0.12,2,0.5,≤ 0.12,MIC (Acinetobacter baumannii [22]): 8 µg/mL; MIC (Klebsiella pneumoniae [23]): ≤ 0.12 µg/mL; MIC (Pseudomonas aeruginosa [24]): 8 µg/mL; MIC (Escherichia coli [25]): ≤ 0.12 µg/mL; MIC (Acinetobacter baumannii [26]): 8 µg/mL; MIC (Pseudomonas aeruginosa [27]): 1 µg/mL; MIC (Klebsiella pneumoniae [28]): ≤ 0.12 µg/mL; MIC (Acinetobacter baumannii [29]): 4 µg/mL; MIC (Pseudomonas aeruginosa [30]): > 16 µg/mL; MIC (Acinetobacter baumannii [31]): 16 µg/mL; MIC (Klebsiella pneumoniae [32]): 0.25 µg/mL; MIC (Klebsiella pneumoniae [33]): ≤ 0.12 µg/mL; MIC (Acinetobacter baumannii [34]): 8 µg/mL; MIC (Acinetobacter baumannii [35]): 8 µg/mL; MIC (Acinetobacter baumannii [36]): ≤ 0.12 µg/mL; MIC (Klebsiella pneumoniae [20]): 0.5 µg/mL; MIC (Acinetobacter baumannii [21]): > 16 µg/mL; MIC (Escherichia coli [37]): ≤ 0.12 µg/mL

# Reference: ChEMBL document CHEMBL5247575 (J Med Chem, 2018)
